Sampled rows, rich in hits. Any-hit rate of the full collection: about 2%.
CHRM5 agonist – human M5 muscarinic receptor agonists, primary screen, CHO-K1 cells, Fluo-8 calcium fluorescence. Muscarinic acetylcholine receptor M5 (Homo sapiens), P08912. CHO-K1 hM5 cells; 0% DMSO wells, 100% maximal acetylcholine response. activation, % at 3 µM. 360,000 compounds, 0.19% hits;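 active = activation above the run's mean over test compounds plus 3 SD, cut at about 23% in these data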;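 note: signal is peak over basal fluorescence ratio across the kinetic read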
CHRM5 antagonist – human M5 muscarinic receptor antagonists, primary screen, CHO cells, Fluo-8 calcium fluorescence | Muscarinic acetylcholine receptor M5 (Homo sapiens), P08912 | CHO-hM5 cells, ACh EC80 | inhibition, % at 3 µM | 360,000 compounds, 0.59% hits;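 active = inhibition above a per-plate cutoff, the mean of that plate's test compounds plus 3 SD, cut at about 27% in these data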
CHRM1 antagonist – human M1 muscarinic receptor antagonists, primary screen, CHO-K1 cells, Fluo-8 calcium fluorescence, 1536-well; Muscarinic acetylcholine receptor M1 (Homo sapiens), P11229; CHO-K1 hM1, ACh EC80 antagonist; inhibition, % at 3 µM; 360,000 compounds, 1.3% hits;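 active = percent inhibition above its own plate's cutoff, namely the mean of that plate's compound wells plus 3 SD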;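 note: peak over basal fluorescence ratio during 140 s after agonist addition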
Target sequence (P11229 whole entry, looked up): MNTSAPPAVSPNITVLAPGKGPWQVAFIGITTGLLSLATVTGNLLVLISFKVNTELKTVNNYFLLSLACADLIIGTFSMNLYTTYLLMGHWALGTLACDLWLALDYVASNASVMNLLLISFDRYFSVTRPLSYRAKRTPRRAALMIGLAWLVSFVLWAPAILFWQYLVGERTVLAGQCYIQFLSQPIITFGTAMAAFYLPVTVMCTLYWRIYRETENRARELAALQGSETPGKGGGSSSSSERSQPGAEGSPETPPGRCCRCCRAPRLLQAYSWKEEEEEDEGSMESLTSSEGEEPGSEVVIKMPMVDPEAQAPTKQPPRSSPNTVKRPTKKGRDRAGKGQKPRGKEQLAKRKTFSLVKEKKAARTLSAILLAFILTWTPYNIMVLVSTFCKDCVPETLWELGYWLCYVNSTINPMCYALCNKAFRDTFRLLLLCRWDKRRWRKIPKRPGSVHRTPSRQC
M1 PAM – human M1 muscarinic receptor positive allosteric modulators, primary screen, CHO-K1 cells, Fluo-8 calcium fluorescence, 1536-well; Muscarinic acetylcholine receptor M1 (Homo sapiens), P11229; CHO-K1 hM1, ACh EC20; 0% = ACh EC20, 100% = maximal ACh; activation, % at 3 µM; 360,000 compounds, 0.088% hits; AID 588819, 2011; in the data active = activation above about 19%, passing the limit was not always enough
CHRM1 agonist – human M1 muscarinic receptor agonists, primary screen, Fluo-8 calcium fluorescence, CHO-K1 cells, HTS; Muscarinic acetylcholine receptor M1 (Homo sapiens), P11229; AID 588814, 2011; activation, % at 3 µM; 360,000 compounds, 0.33% hits; CHO-K1 hM1, agonist mode; 0% DMSO, 100% acetylcholine EC100;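 active = activation above the run's mean compound activation plus 3 SD, cut at about 16% in these data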;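 note: peak over basal fluorescence ratio within a 140 s kinetic read after compound addition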
CHRM5 PAM – human M5 muscarinic receptor positive allosteric modulators, primary screen, CHO-K1 cells, Fluo-8 calcium fluorescence; activation, % at 3 µM; Muscarinic acetylcholine receptor M5 (Homo sapiens), P08912; 360,000 compounds, 0.3% hits; CHO-K1 hM5, ACh EC20 PAM; 0% = ACh EC20, 100% = ACh EC100;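 active = activation above the run cutoff, the mean activation of all test compounds plus 3 SD, cut at about 18% in these data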
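System – CHO-K1 hM5 cells · Compound – 3 µM, single dose · Incubation – compound preincubation 140 s before EC20 acetylcholine addition · Technique – Fluo-8 calcium fluorescence · Measure – Max/basal fluorescence ratio as % of EC20–EC100 ACh window · Benchmarks – low control EC20 acetylcholine (0%), high control EC100 acetylcholine (100%) · Replication – singlicate, one well per test compound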
Large screens that a line does not name were inactive.

CN(C)c1ccc(/C=C2\SC(=S)N(Nc3ncc(C(F)(F)F)cc3Cl)C2=O)cc1	CHRM5 antagonist 31, CHRM1 antagonist 61, CHRM1 agonist 37
CCCC(=O)N1CCC1(C)C(=O)Nc1ccc(-n2cccc2)cc1 (centres undefined)	none
c1ccc(CCn2cnc3ccccc32)cc1	none
Cc1ccc(C(=O)Cn2c(C)cc(C)c(C#N)c2=O)cc1	CHRM5 PAM 29
CCC1CCCCN1CCCNC(=O)C1CCN(c2nnc(-n3cccc3)s2)CC1 (centres undefined)	CHRM1 antagonist 95
CN(C)c1cccc(CNC(=O)c2ccc3sc([C@@H]4O[C@H](CO)[C@H](O)[C@H](O)[C@H]4O)nc3c2)c1	none
Cc1cc(OCCn2ccnc2)cc(C(C)C)c1	CHRM1 antagonist 74
O=C(NC(Cc1c[nH]c2ccccc12)C(=O)O)c1cccc(S(=O)(=O)N2CCCCC2)c1 (centres undefined)	none
CCN(CC)CCCn1c2c(c(SCC(=O)Nc3ccc(F)c(F)c3)nc1=O)CCC2	none
CC1CC(C)(C)CC2(C1)NC(=O)N(CC(=O)N1CCN(S(=O)(=O)c3cccc(Cl)c3Cl)CC1)C2=O (centres undefined)	CHRM1 antagonist 45.0
Cc1ccc(S(=O)(=O)NCCC(=O)Nc2cc(F)ccc2C)cc1C	CHRM1 antagonist 21
C[C@@H]1CN([C@H](C)CO)C(=O)c2cc(-c3ccccc3)cnc2O[C@@H]1CN(C)C(=O)C1CCOCC1	none
CCOc1ccc(N2CC(O)(c3ccc(F)cc3)[N+]3=C2CCCC3)cc1 (centres undefined)	none
CCc1ccc(N2C=C(C(=O)OC)C(c3cccc4ccccc34)C(C#N)=C2N)cc1 (centres undefined)	none (no result: CHRM1 antagonist, M1 PAM, CHRM1 agonist)
COC(=O)C1=C(N)Oc2cc(C)[nH]c(=O)c2C1c1ccncc1 (centres undefined)	CHRM5 PAM 20
COc1ccc(NC2=NCC(=O)N2Cc2cccs2)cc1	CHRM5 PAM 21
CN(C)CCCN(C(=O)c1ccc(Cl)s1)c1nc2cc3c(cc2s1)OCO3	none
CC1(C)CC(NC(=O)c2cc(S(=O)(=O)N3CCOCC3)c(Cl)cc2Cl)CC(C)(C)N1	M1 PAM 31
Cc1ccc(-n2c3nc(=O)[nH]c(=O)c-3cc3cc([N+](=O)[O-])ccc32)cc1C	CHRM1 antagonist 30.1
C=CCc1ccc(OCCCCCN2CCOCC2)c(OC)c1	CHRM1 antagonist 46
CC(=O)Nc1ccc(-c2ccnc3c2CC(C)(C(=O)NCc2cccc(Cl)c2)O3)cc1 (centres undefined)	none
CCc1cc(=O)oc2cc(C)cc(OC(C)C(=O)NC3CCN(Cc4ccccc4)CC3)c12 (centres undefined)	CHRM1 agonist 23
COc1cccc(-c2c(C(=O)N/N=C(\C)c3ccncc3)nnn2-c2nonc2N)c1	none
CC(=O)Nc1ccc(NC(=O)CSc2nnc3ccc(-c4cccnc4)nn23)cc1	CHRM1 antagonist 20
COCCNC(=O)CN1C(=O)NC2(CCCc3ccccc32)C1=O (centres undefined)	CHRM1 antagonist 67
COc1cc(CN(C)CC2CCCN(CCc3ccccc3F)C2)cc(Cl)c1OC (centres undefined)	CHRM1 antagonist 73.5
CC(C)c1ccc(NC2CCCN(C(=O)CN3CCCCC3=O)C2)cc1 (centres undefined)	none
CC1Cc2[nH]c(=S)[nH]c(=O)c2C(c2ccc(F)cc2)O1 (centres undefined)	none (no result: CHRM1 antagonist, M1 PAM, CHRM1 agonist)
CCOC(=O)C1CCN(Cc2cccc(Oc3ccc(Cl)cc3)c2)CC1	CHRM1 antagonist 27.9
CCCCNC(=O)c1nc(C2CCN(S(=O)(=O)c3c(F)cccc3F)CC2)oc1-c1ccccc1	none
N#Cc1c(N)[nH]c2ccc(Sc3ccccc3)cc12	none
O=C(NCc1ccco1)c1ccc(CN2CCOCC2)cc1	CHRM5 PAM 19.3
Cc1cc(C)cc(OCC(=O)Nc2ccc(N3CCN(C(=O)c4ccco4)CC3)cc2)c1	CHRM1 antagonist 32.9
Cc1cccc(C(=O)OCC(=O)NCc2ccc(Cl)cc2)c1	none
CCc1ccc(OCc2nnc(SCCN3CCOCC3)n2CC)cc1	CHRM1 antagonist 63.2
CNC(=O)COC(=O)c1c2c(nc3ccccc13)CCC2	none
OC(c1cc(C(F)(F)F)nc2c(C(F)(F)F)cccc12)C1CCCCN1 (centres undefined)	none
CCS(=O)(=O)C1=NSC2=NC(=O)/C(=C\c3ccc(OS(=O)(=O)c4ccccc4)c(OC)c3)C(=N)N21	CHRM5 PAM 29
COc1ccc(-c2csc(N(CCCN(C)C)C(=O)c3cccs3)n2)cc1	CHRM5 antagonist 38, CHRM1 antagonist 30
COc1ccc(C(=O)N(C)C2CCCc3ccccc32)cc1OC1CCN(C(C)C)CC1 (centres undefined)	none
Cn1c(-c2ccc(F)cc2)cnc1NCc1cccc(F)c1	none
O=C1c2ccccc2NC(c2ccccc2)N1Cc1ccccc1 (centres undefined)	none
CCc1ccc([C@@H]2C[C@H]3CN(Cc4ccccc4OC)C(=O)[C@]34CCCN24)cc1	CHRM1 antagonist 47.1
CCOC1=C2CN(S(=O)(=O)c3ccc(C)cc3)C(c3ccccc3)CC2N(S(=O)(=O)c2ccc(C)cc2)C(c2ccc(Br)cc2)C1 (centres undefined)	none (no result: CHRM1 antagonist, M1 PAM, CHRM1 agonist)
CCN1C(=O)[C@H]2[C@@H](c3ccc(C)cc3)N[C@]3(CCCN(Cc4ccc(OC)cc4)C3=O)[C@H]2C1=O	none
CS(=O)(=O)N(CC(=O)N1CCCCCC1)c1ccccc1	none
CC(OC(=O)c1cc(Br)ccc1O)C(=O)Nc1ccc(S(=O)(=O)N2CCCC2)cc1 (centres undefined)	none
O=C(c1ccc(S(=O)(=O)Nc2ccc(F)cc2)cc1)N1CCN(c2ccccn2)CC1	CHRM1 antagonist 37
CSc1cccc(CN2CCC(CO)(Cc3cccc(C(F)(F)F)c3)CC2)c1	CHRM1 antagonist 31
COc1ccc(F)c(CN(C)CC2CCCN(CCc3ccc(F)cc3)C2)c1 (centres undefined)	CHRM1 antagonist 33.1
CC(C)C[C@H]1CNC(=O)C(=O)N1C[C@@H]1CCCN1C[C@H](Cc1ccccc1)N1C[C@H](Cc2ccccc2)N(CCc2ccccc2)C(=O)C1=O	none (no result: CHRM1 antagonist, M1 PAM, CHRM1 agonist)
COc1ccc(C(c2nnnn2C(C)(C)C)N2CCN(C/C=C/c3ccccc3)CC2)cc1 (centres undefined)	none
CCN(CC)CCCn1c2c(c(SCC(=O)Nc3cc(OC)cc(OC)c3)nc1=O)CCC2	CHRM1 antagonist 29
CN(CCCNC(=O)c1nn(C)c2c1CS(=O)(=O)c1ccccc1-2)Cc1ccccc1	none
Cc1cc(C)nc(/N=C(\N)Nc2cccc(OCc3ccccc3)c2)n1	CHRM5 agonist 38.9, CHRM5 antagonist 29.1, CHRM1 antagonist 59.0, CHRM1 agonist 26.4
CCCCOc1ccc(C(=O)NCC(=O)N2CCN(C/C=C/c3ccccc3)CC2)cc1	CHRM1 antagonist 44.0
CC(C)C[C@@H]1CN=C(N)N1C[C@@H]1CCCN1C[C@H](C)N1C[C@@H](Cc2ccccc2)N(CCc2ccc(Cl)c(Cl)c2)C1=N	none
